# Bioassay records deposited in PubChem BioAssay by Sanford-Burnham Center for Chemical Genomics.
# Shown are actives, neighbours in structure and some others; about 1.5% of the full set was active somewhere.
# APJ antag = antagonists of human apelin receptor APJ, primary screen, CHO-K1 cells, beta-arrestin complementation, luminescence; P35414; inhibition, % at 20 µM; AID 2521, 2010; 0.32% of 330,000 active;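 active = inhibition above about 40% at 20 µM, limit read from the data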;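 also: cells challenged with 10 nM apelin-13 agonist together with compound; plate controls were apelin-13 plus DMSO wells for no effect and DMSO wells lacking apelin-13 for full effect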
# APJ ag = agonists of human apelin receptor APJ, primary screen, CHO-K1 cells, PathHunter beta-arrestin, luminescence. activation, % at 20 µM. 0% DMSO wells, 100% apelin. 0.11% of 330,000 active;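 active = activation more than six SD over the plate average, tested at 20 µM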;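 also: 0% = DMSO alone and 100% = apelin-13 at 10 nM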
#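 Material: engineered CHO-K1 APJ arrestin reporter cells; amount: 1000 CHO-K1 reporter cells seeded per well; incubation: compound stimulation 90 min at 25 °C, detection 60 min; signal: luminescent beta-gal fragment complementation, chemiluminescent substrate; read-out basis: APJ agonist activity; controls: DMSO-only wells as negative, 10 nM Apelin-13 as positive control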
# CCR6 antagonist = CCR6 receptor antagonists, primary screen, cell-based, CHO-K1, luminescence, beta-arrestin, uHTS. C-C chemokine receptor type 6 (Homo sapiens), P51684. CHO-K1 CCR6 PathHunter beta-arrestin, CCL20-stimulated. inhibition, % at 20 µM. 0.49% of 340,000 active. AID 493098, 2011;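 active = compounds whose inhibition of the agonist-driven luminescence signal at 20 µM reaches about 50%, limit read from the data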;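 also: cells stimulated with CCL20 at 14 nM final; plate controls were DMSO with CCL20 for no effect and DMSO without agonist for full effect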
# EBI2 antag = EBI2 receptor antagonists, beta-arrestin recruitment, primary screen, cell-based, luminescence, 7a,25-OHC stimulation, uHTS; G-protein coupled receptor 183 (Homo sapiens), P32249; 7a,25-OHC stimulated; inhibition, % at 5 µM; 0.81% of 360,000 active; in the data active = inhibition above about 38%;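 also: enzyme fragment complementation signal reports receptor beta-arrestin coupling in cells; 0% = agonist plus DMSO wells and 100% = wells without agonist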
# Target sequence (P32249 whole entry, looked up, the tested form may be a part): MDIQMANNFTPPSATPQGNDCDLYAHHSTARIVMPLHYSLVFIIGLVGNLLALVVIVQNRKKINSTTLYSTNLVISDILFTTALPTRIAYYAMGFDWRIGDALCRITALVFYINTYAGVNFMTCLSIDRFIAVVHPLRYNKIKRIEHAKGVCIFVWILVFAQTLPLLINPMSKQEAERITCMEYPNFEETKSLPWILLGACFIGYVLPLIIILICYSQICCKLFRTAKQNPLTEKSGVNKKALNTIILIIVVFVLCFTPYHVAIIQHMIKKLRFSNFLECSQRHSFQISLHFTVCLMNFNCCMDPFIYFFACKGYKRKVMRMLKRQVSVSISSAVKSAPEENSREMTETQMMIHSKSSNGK
# CXCR6 inh = CXCR6 receptor inhibitors, primary screen, cell-based, beta-arrestin, luminescence, CHO-K1 PathHunter, 1536-well; C-X-C chemokine receptor type 6 (Homo sapiens), O00574; inhibition, % at 20 µM; 0.36% of 360,000 active; AID 602244, 2012; in the data active = inhibition above about 34%, passing the limit was not always enough;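 also: antagonist mode with CXCL16 agonist at 10 nM final; 0% = 10 nM CXCL16 with DMSO and 100% = unstimulated wells without agonist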
# EBI2 conf = EBI2 antagonist hit retest, beta-arrestin, confirmation, cell-based, single concentration, luminescence, 7a,25-OHC stimulation; 7a,25-OHC antagonism; AID 651997, 2013; 29% of 2,400 active; inhibition, % at 5 µM; shares compounds with EBI2 antag;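 active = inhibition of at least 50%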
# EBI2 ag = EBI2 agonist activity of antagonist hits, confirmation, counter-screen for EBI2 antagonist project, cell-based, single concentration, agonist mode, luminescence; 2,400 tested, under 10 active; EBI2-expressing cells, 60 min; 0% vehicle, 100% 7α,25-dihydroxycholesterol control; shares compounds with EBI2 antag; activation, % at 5 µM;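 active = activation of at least 50%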
# bGal cs = E. coli beta-galactosidase enzyme inhibition, confirmation, counter-screen for EBI2 antagonist project, biochemical, luminescence, single concentration; shares compounds with EBI2 antag; purified beta-galactosidase, luminescent Galacton Star, 15 min; inhibition, % at 5 µM; 1% of 2,400 active; AID 652176, 2013;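 active = replicate-average signal at least 3 plate SD below neutral wells, shown as high inhibition, flagging enzyme-inhibiting false positives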;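 also: 0% = DMSO wells with enzyme and 100% = wells lacking enzyme; higher means stronger loss of beta-gal luminescence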
# The depositor's hits bear a star; . = no result shown.
SMILES,APJ antag,APJ ag,CCR6 antagonist,EBI2 antag,CXCR6 inh,EBI2 conf,EBI2 ag,bGal cs
COc1cc2ccccc2cc1C(=O)Nc1ccc(N2CCN(C)CC2)cc1,0.6,3.2,12.9,3.2,-0.1,.,.,.
COCCCn1c(=O)/c(=C\c2ccccc2OC(F)F)s/c1=C(/C#N)C(=O)NC(C)C,0.4,0.2,2.0,60.0*,11.2,50.6*,0.4,-0.3
COc1ccc(C(=O)C2CCN(C(=S)NCCc3ccccc3)CC2)cc1,3.2,0.9,4.2,3.1,-3.5,.,.,.
Cc1ccc(S(=O)(=O)N2CCCN(C(=O)c3cc4ccccc4[nH]3)CC2)cc1,-6.5,-3.4,13.4,53.9*,-2.3,33.6,0.6,10.4
CCOC(=O)c1ccc(S(=O)(=O)NC2CCC(C)CC2)cc1 (centres undefined),-1.3,-2.1,13.2,-5.7,1.4,.,.,.
Cc1ccccc1OCc1nc2ccccc2c(=O)n1/N=C/c1c[nH]c2ccccc12,0.3,-2.6,-9.4,11.4,-9.5,.,.,.
O=C(Nc1ccc2c(c1)OCCO2)C(CCc1ccccc1)N1CCN(c2ccc(F)cc2)CC1 (centres undefined),.,.,.,6.8,4.5,.,.,.
CCOc1ccc(NC(=O)c2cc3ccccc3cc2OC)cc1,-22.9,-1.1,-2.2,54.3*,-3.9,37.4,-1.6,-11.2
OC(CC1CC12c1ccccc1-c1ncccc12)(c1ccccc1)c1ccccc1 (centres undefined),-4.7,0.2,13.6,47.1*,15.4,39.4,-0.2,3.5
CCN(CC)C(=O)CSc1nc2c(sc(=S)n2CC)c(=O)n1-c1ccccc1,-4.4,-3.5,-1.2,10.0,6.0,.,.,.
O=C(c1cc2cc(F)ccc2[nH]1)N1CCN(Cc2ccc3c(c2)OCO3)CC1,-63.6,1.6,24.3,92.9*,-10.0,79.3*,2.4,1.0
Cc1cccc(N2CCN(C(=O)c3ccc4ncsc4c3)CC2)c1C,.,.,5.5,74.2*,-3.3,65.0*,-0.2,-12.8
COC(=O)c1ccc(CCc2cc(O)ccc2O)cc1,.,.,11.1,-5.0,15.1,.,.,.
O=C(c1cc(Br)c(Br)s1)N1CCN(C/C=C/c2ccccc2)CC1,4.2,1.6,14.6,65.0*,3.4,35.0,0.0,2.5
O=C1CC2(CCN(C(=O)C3CC(=O)N(c4ccccc4)C3)CC2)Oc2ccccc21 (centres undefined),-48.8,-5.7,-2.1,64.5*,-0.6,21.5,0.9,6.0
CC(C)(C)c1csc(NC(=O)Nc2ccccc2)n1,-22.8,0.9,-1.6,42.7*,-4.4,31.7,-1.2,-10.0
COc1ccc(/C=C/C(=O)NCC(=O)N/N=C/c2cccnc2)cc1,-0.1,-1.2,-13.1,12.4,-2.7,.,.,.
Cc1ccc(NC(=O)C/C(N)=N/OC(=O)Nc2cccc(C)c2)cc1,-137.1,8.7,-17.9,4.3,-33.8,.,.,.
Cc1c(NC=C(C#N)C#N)c(=O)n(-c2ccccc2)n1C,-7.7,0.6,-1.9,-5.1,0.3,.,.,.
O=C(/C=C/c1ccc(Br)cc1)NC1CCCCCC1,11.8,-1.6,7.8,64.5*,-1.8,60.7*,-0.6,9.4
CC1CCCCN1C(=S)Nc1ccc(OC(F)F)cc1 (centres undefined),-8.7,-1.2,-3.2,50.0*,13.6,0.8,-1.2,-14.4
COc1ccc(Cn2c3ccc(OC)cc3c3nc4ccccc4nc32)cc1,9.1,-4.2,2.1,52.9*,-4.3,21.5,-0.6,-14.0
CCOC(=O)N1CCN(C(=O)c2ccc(OC)cc2)CC1,19.1,-4.3,3.1,3.9,-1.6,.,.,.
